Source: PubChem BioAssay
Sampled rows, rich in hits. Any-hit rate of the full collection: about 1.3%.
XiGFP reactiv = activators of X-chromosome reactivation in mouse fibroblasts. XiGFP mouse fibroblasts, % GFP-positive cells imaging, 3 d; cells co-treated with 5-aza-dC sensitizer; scaled so ellipticine positive control = 100%. activation, % at 7.58 µM. 0.055% of 360,000 active;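 active = mean normalized replicate activation at least 10% and every replicate at or above 10%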
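Material: XiGFP fibroblasts, SV40-immortalized. Buffer or medium: DMEM plus 5-aza-dC sensitizer. Compound: single concentration per compound, delivered by pin transfer. Times: 3 days compound exposure. Controls: ellipticine 6 µM.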
CSN deneddyl inh = inhibitors of human CSN-mediated cullin deneddylation | Q92905 | Purified CSN, SCF-Nedd8-OG deneddylation, fluorescence polarization | inhibition, % at 12.5 µM | 0.38% of 360,000 active;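 active = pattern-corrected inhibition above about 35%, with an unprinted fluorescence ratio check between 0.5 and 1.5, limit read from the data, passing the limit was not always enough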
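Assay system: purified human Csn5 enzyme expressed in HEK293T cells; Input: 0.24 nM Csn5 enzyme, final concentration; Reagent: 10 nM SCFSkp2-Nedd8OG; Compound dosing: 12.5 µM single point; Times: reaction 90 min, room temperature; Technique: fluorescence polarization readout.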
TPT1 inhibitor = C. albicans TPT1 enzyme inhibition | 0.81% of 300,000 active | recombinant caTPT1, FP RNA substrate dephosphorylation | inhibition, % at 5 µM | AID 1962;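 active = inhibition above the mean of all tested compounds plus 3 SD, set per screening campaign, cut at about 24% in these data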
Rpn11 inh = inhibitors of human proteasome Rpn11; 0.59% of 360,000 active; human 26S proteasome, Ub4-pepOG fluorescence polarization; 20S core pre-blocked with epoxomicin; O00487; inhibition, % at 20 µM;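 active = inhibition at 20 µM, scaled to each plate's controls, above about 33%, limit read from the data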
aDG glyco act = alpha-DG glycosylation activation. AID 624168. activation, % at 10 µM. Pro5-aDG cells, alpha-DG glycosylation AlphaScreen (IIH6); 0% Pro5, 100% B10-LARGE cell signal. 0.22% of 360,000 active;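 active = activation of at least 8% versus controls, or a plate z-score of at least 8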;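 also: Pro5 are CHO cells carrying HIG-tagged alpha-DG that lacks glycosylation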
HNF4A DNA FP = change in binding of human HNF4 alpha to DNA; HNF4a-FITC DNA binding, fluorescence polarization, 1 h; activity change, % at 10 µM; 0.3% of 360,000 active; AID 1224865; in the data active = activity change above about 30%, passing the limit was not always enough
Target sequence (P41235 whole entry, looked up): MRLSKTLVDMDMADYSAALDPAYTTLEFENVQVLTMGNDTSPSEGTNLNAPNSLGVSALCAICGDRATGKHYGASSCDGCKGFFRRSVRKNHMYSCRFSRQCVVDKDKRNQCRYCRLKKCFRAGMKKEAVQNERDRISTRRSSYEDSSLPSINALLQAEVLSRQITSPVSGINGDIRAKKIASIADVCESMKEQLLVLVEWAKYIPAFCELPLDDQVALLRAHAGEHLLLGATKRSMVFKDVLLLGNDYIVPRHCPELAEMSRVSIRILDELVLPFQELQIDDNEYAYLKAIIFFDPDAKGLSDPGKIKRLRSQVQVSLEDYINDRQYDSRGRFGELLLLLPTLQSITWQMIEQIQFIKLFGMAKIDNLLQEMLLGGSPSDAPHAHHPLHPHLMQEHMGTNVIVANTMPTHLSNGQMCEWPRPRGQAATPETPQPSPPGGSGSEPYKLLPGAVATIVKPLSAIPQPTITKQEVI
TPT1 inh confirm = confirmation of Candida albicans TPT1 inhibitors; inhibition, % at 5 µM; AID 2149; shares compounds with TPT1 inhibitor; recombinant caTPT1, fluorescence polarization, RNase T1 coupled; 74% of 2,400 active;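 active = inhibition above the primary screen limit, the mean inhibition of all tested compounds plus 3 SD, cut at about 25% in these data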
RNase T1 counter = counter-screen for TPT1 inhibitors: inhibitors of Aspergillus oryzae RNase T1 | shares compounds with TPT1 inhibitor | RNase T1 cleavage, fluorescence polarization, 1536-well | inhibition, % at 5 µM | 83% of 2,400 active | AID 2153;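 active = inhibition above the solvent-only control well mean plus 3 SD, limit set per screening run, cut at about 23% in these data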;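 also: inhibitors block cleavage so intact labeled substrate keeps polarization high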
Target sequence (P00651 whole entry, looked up): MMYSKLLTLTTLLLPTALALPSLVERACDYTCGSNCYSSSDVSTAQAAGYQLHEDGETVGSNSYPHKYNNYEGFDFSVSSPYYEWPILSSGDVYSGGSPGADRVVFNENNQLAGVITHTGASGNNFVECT
Numbers stand for hits; 0 = inactive; - = not tested or not shown.

SMILES	XiGFP reactiv	CSN deneddyl inh	TPT1 inhibitor	Rpn11 inh	aDG glyco act	HNF4A DNA FP	TPT1 inh confirm	RNase T1 counter
O=C(N/N=C/c1cc(Br)cc(Br)c1O)c1cccc(S(=O)(=O)N2CCOCC2)c1	0	0	48	-	0	0	55	54
Cc1ccc(/C(C#N)=C\c2ccc(N3CCOCC3)o2)cc1	-	0	121.4	-	0	80.5	153.8	147.2
CCC(=O)N1CC2(C1)[C@H](c1ccccc1)[C@@H](CO)N2Cc1ccccc1OC	0	-	-	-	-	-	-	-
CC(C)(C)c1ccc(/C=C2\Oc3cc(O)ccc3C2=O)cc1	0	0	30	0	0	0	67	72
CCn1c(=S)[nH]c2cc(C(=O)O)ccc21	-	-	0	-	-	-	-	-
O=C(N/N=C/c1c(O)n(-c2ccccc2Cl)c(=O)c2ccccc12)C1COc2ccccc2O1 (stereo unspecified)	-	0	26	0	0	0	65	79
COc1cc2sc3ccc(-c4ccc(N(C)C)nc4)cc3c(=O)c2cc1OC	0	-	0	-	-	-	-	-
CC[n+]1c(/C=C/Nc2ccccc2)oc2ccccc21	-	0	38	0	0	0	52	64
COc1ccc(C(=O)N/N=c2\oc3ccccc3cc2C(=O)NCc2ccccc2)cc1	0	0	33	0	0	0	0	0
CC(=O)Nc1ccc(N=Cc2c(O)c(C(=O)Nc3ccccc3)cc3ccccc23)cc1	0	-	120.8	-	-	-	109.4	107.4
COc1ccc(C2NC3=C(CCCC3)C(C#N)(C#N)C2(C#N)C#N)cc1 (stereo unspecified)	-	-	33.4	-	-	-	34.3	47.4
CCN(CC)c1ccc(NC(=O)CSc2nc3nc(C)cc(C)c3c(=O)[nH]2)cc1	0	0	0	0	0	0	-	-
CCCn1c2c(c(O)c(C(=O)NC)c1=O)CCCC2	-	0	38	0	0	0	0	0
CCN(CC)c1ccc2cc(C#N)c(=O)oc2c1	0	0	46	0	0	0	44	58
C[C@@H]1CN([C@H](C)CO)S(=O)(=O)c2ccc(C#Cc3ccccc3F)cc2O[C@H]1CN(C)C	0	-	-	-	-	-	-	-
COc1ccc(C2C(C#N)=C(N)OC(C(C)(C)C)=C2C#N)cc1OC (stereo unspecified)	-	0	0	0	0	0	-	-
Cc1ccc2nc(/C(C#N)=C\c3ccc(N4CCOCC4)o3)[nH]c2c1	-	0	138.7	-	0	0	148.9	136.5
CN(C)/C=C/C(=O)c1ccc(N2CCN(c3ncc(C(F)(F)F)cc3Cl)CC2)cc1	-	0	80	0	0	0	0	0
O=C(C[C@@H]1CC[C@@H](NC(=O)C2CCC2)[C@@H](CO)O1)NCC1CC1	0	-	-	-	-	-	-	-
Cc1ccc(S(=O)(=O)N(c2nc(N(C)C)nc(N(C)C)n2)n2cnnc2)cc1	-	0	29	0	0	0	0	0
N#Cc1c(Sc2ncc(C(F)(F)F)cc2Cl)nsc1C/C=N\OCc1c(F)cccc1Cl	-	0	36	-	0	0	0	33
N#C/C(=C\c1ccc(Sc2ccccc2)o1)c1nc2ccccc2[nH]1	0	0	51	0	0	0	60	70
COc1ccc(NC(=O)N(C)C[C@@H]2Oc3ncc(C#C[C@@H](C)O)cc3C(=O)N([C@@H](C)CO)C[C@H]2C)cc1	0	-	-	-	-	-	-	-
COc1ccc(-c2ccc3c(c2)S(=O)(=O)c2cccc(C(=O)NC4CC4)c2C3=O)cc1OC	0	0	-	-	0	0	-	-
CC(C(=O)c1ccc(Br)cc1)[n+]1cccc2ccccc21 (stereo unspecified)	0	0	37.0	-	0	0	0	26.3
SMILES	XiGFP reactiv	CSN deneddyl inh	TPT1 inhibitor	Rpn11 inh	aDG glyco act	HNF4A DNA FP	TPT1 inh confirm	RNase T1 counter
O/C(=C\c1ccc2ccccc2n1)c1ccncc1	0	0	53	0	0	0	81	90
CCOC(=O)C1CCCN(C2=NC(=O)/C(=C/c3ccc(OC)cc3)S2)C1 (stereo unspecified)	0	0	0	0	0	0	-	-
Cc1noc(C)c1NC(=O)N(C)C[C@H]1OCCCC[C@@H](C)Oc2ccc(NC(=O)c3ccccc3)cc2C(=O)N([C@@H](C)CO)C[C@H]1C	0	-	-	-	-	-	-	-
CC1CCN(C(=O)C2CCN(S(=O)(=O)c3cccc4nonc34)CC2)CC1	-	0	42	0	0	0	0	0
CN(C)CCC1CCN(c2cc(C#N)c(C#N)cc2[N+](=O)[O-])CC1	0	0	119	0	0	0	0	0
CCN(CC)c1ccc2cc(C(=O)NNC(=O)c3ccc(S(=O)(=O)N4CCCCC4)cc3)c(=O)oc2c1	0	0	49	-	0	0	77	86
CO[C@@H]1CN(C)C(=O)c2ccc(NS(C)(=O)=O)cc2OC[C@H](C)N(Cc2ccccn2)C[C@H]1C	0	-	-	-	-	-	-	-
C[C@@H]1CCCCO[C@@H](CN(C)C(=O)CCCN(C)C)[C@@H](C)CN([C@H](C)CO)C(=O)c2cc(NC(=O)c3ccccc3)ccc2O1	0	-	-	-	-	-	-	-
COc1cc(-c2cc(C(=O)Nc3ccc(O)cc3)c3ccccc3n2)cc(OC)c1OC	0	0	0	0	0	0	-	-
CCOC(=O)C1=C(C)N=c2s/c(=C\c3cccc(OCC(=O)O)c3)c(=O)n2C1c1ccccc1 (stereo unspecified)	0	0	-	0	0	0	-	-
Cc1ccc(-c2ccc3c(c2)O[C@H](CN(C)C(=O)C2CC2)[C@H](C)CN([C@H](C)CO)S3(=O)=O)cc1	0	-	-	-	-	-	-	-
CCOC(=O)Oc1c(OC)cc(C(=O)O[C@@H]2C[C@@H]3CN4CCc5c([nH]c6cc(OC)ccc56)[C@H]4C[C@@H]3[C@H](C(=O)OC)[C@H]2OC)cc1OC	0	0	45	0	0	0	42	53
Cc1sccc1C1C(C#N)=C(N)SC(N)=C1C#N	-	-	100	-	-	-	70	84
COCCn1c(C)cc(C(=O)COC(=O)c2ccc(NC(=O)CC#N)cc2)c1C	-	0	52	0	0	0	30	42
O=Cc1ccc(OCc2ccc3ccccc3c2)cc1	0	0	0	0	0	0	-	-
C=CCN1C(=O)CS/C1=C(\C#N)S(=O)(=O)c1ccc(C)cc1	-	0	74.2	0	0	0	0	0
O=C1NC(=Nc2ccccc2Cl)S/C1=C\c1cc([N+](=O)[O-])ccc1O	0	0	88	-	0	76	99	99
COc1ccc(S(=O)(=O)N(C)C[C@@H]2Oc3ccc(NC(=O)Cc4cn(C)c5ccccc45)cc3CC(=O)N([C@H](C)CO)C[C@H]2C)cc1	0	-	-	-	-	-	-	-
